SR-BI DiI inh = inhibitors of SR-BI mediated HDL lipid uptake, primary screen, ldlA[mSR-BI] cells, fluorescence, single point; Scavenger receptor class B member 1 (Mus musculus), Q61009; ldlA[mSR-BI] CHO cells, DiI-HDL uptake fluorescence, 3 h; inhibition, % at 12.5 µM; 320,000 compounds, 0.96% hits; AID 488896, 2010;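 active = mean replicate inhibition of at least 70% and a set share of replicates each scoring 70 or more; inconclusive = meets just one of the two criteria; inactive = fails both criteria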;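 note: 0% = median of neutral control wells and 100% = median of positive control wells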
Target sequence (Q61009 whole entry, looked up): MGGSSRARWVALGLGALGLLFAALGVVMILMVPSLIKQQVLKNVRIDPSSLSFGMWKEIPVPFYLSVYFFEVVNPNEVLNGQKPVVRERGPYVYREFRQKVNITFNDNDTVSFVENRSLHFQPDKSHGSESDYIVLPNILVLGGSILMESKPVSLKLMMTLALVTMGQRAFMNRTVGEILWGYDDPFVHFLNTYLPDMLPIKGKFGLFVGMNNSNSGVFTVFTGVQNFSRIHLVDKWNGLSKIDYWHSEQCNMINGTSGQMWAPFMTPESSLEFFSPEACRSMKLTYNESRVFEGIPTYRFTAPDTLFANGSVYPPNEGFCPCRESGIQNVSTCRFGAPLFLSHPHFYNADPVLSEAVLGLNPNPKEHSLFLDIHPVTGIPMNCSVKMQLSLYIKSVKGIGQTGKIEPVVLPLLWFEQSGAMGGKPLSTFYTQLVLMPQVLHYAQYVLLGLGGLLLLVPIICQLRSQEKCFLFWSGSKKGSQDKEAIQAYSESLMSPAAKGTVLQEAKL
XiGFP reactiv = activators of inactive X chromosome reactivation, primary screen, imaging, XiGFP fibroblasts, GFP high-content imaging, set 2; XiGFP mouse fibroblasts, % GFP-positive cells imaging, 3 d; cells co-treated with 5-aza-dC sensitizer; scaled so ellipticine positive control = 100%; activation, % at 7.58 µM; 360,000 compounds, 0.055% hits; AID 743238, 2013;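 active = mean normalized replicate activation at least 10% and every replicate at or above 10%; inconclusive = only one of the two criteria met; inactive = mean below 10% and not all replicates reach 10%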;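 note: 0% = median of on-plate neutral control wells and 100% = ellipticine 6 µM median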
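Assay system – SV40-immortalized XiGFP fibroblast cells, line 68-5-11 · Buffer or medium – DMEM supplemented with 5-aza-dC as sensitizing agent · Dosing – one concentration, pinned · Benchmarks – positive control ellipticine, 6 µM final · Times – 3 days compound exposure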
rRNA inh HTS = reduced GFP signal of wild-type E. coli, primary screen, bacterial rRNA inhibitor project, GFP/RFP fluorescence, OD600, single point | E. coli WT GFP vs humanized-ribosome RFP mutants, 24 h; active compounds read low; DMSO median 0, no signal -100 | GFP signal change (wild-type ribosome), % (test concentration not listed) | 350,000 compounds, 1.6% hits;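 active = significant combined selectivity score with lowered wild-type GFP, culture density cut under 30%, mutant RFP and density less affected; inactive = any of these conditions unmet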
dFosB activator = activators of delta FosB homodimer, primary screen, biochemical, fluorescence polarization, TAMRA-CDK5 oligo, single point; Protein FosB (Mus musculus), P13346; 340,000 compounds, 0.99% hits; activation, % at 25 µM; purified delta FosB; percent of positive-control signal above neutral wells;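 active = mean activation above about 17%, with every replicate also reaching it, limit read from the data, passing the limit was not always enough; inconclusive = only one of the two conditions met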
SR-BI uptake up = activators of SR-BI mediated DiI-HDL uptake, primary screen, ldlA[mSR-BI] CHO cells, DiI fluorescence; 3 h; 100 = double the neutral-control signal; activation, % at 12.5 µM; 320,000 compounds, 0.096% hits; AID 504775, 2011;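 active = mean replicate activation of at least 60% and every replicate at or above 60%; inconclusive = mean or all-replicate condition met, but not both; inactive = mean below 60% and not all replicates reaching 60%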;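 note: 0% = median plate neutral-control signal and 100% = twice that signal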
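System: CHO ldlA[mSR-BI] cells / Medium: HEPES-buffered (25 mM, pH 7.4) F12 plus 0.5% BSA / Probe or stimulus: labelled HDL, 10 µg/mL / Doses: single compound concentration, delivered by pin transfer / Schedule: 3 h, 37 °C / Measured by: DiI fluorescence, bottom read / Measure: cell-associated DiI fluorescence as measure of HDL uptake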
PvdQ acylase = P. aeruginosa PvdQ acylase inhibitors, primary screen, biochemical, fluorescence, plate reader and imaging, single point. 340,000 compounds, 0.063% hits. inhibition, % at 10 µM. purified PvdQ acylase. PvdQ acylase [Pseudomonas aeruginosa LESB58]. AID 488965, 2010; in the data active = inhibition above about 30%, passing the limit was not always enough; inconclusive = no clear call, values can overlap the other calls;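 note: 0% = vehicle neutral wells and 100% = reference inhibitor wells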
Starred values were filed as active, the others as inactive; u = inconclusive; x = not tested or not shown. Shown are actives, neighbours in structure and some others; about 2.6% of the full set was active somewhere.

SMILES | SR-BI DiI inh | XiGFP reactiv | rRNA inh HTS | dFosB activator | SR-BI uptake up | PvdQ acylase
CC(On1nnc2ccc(S(=O)(=O)N3CCOCC3)cc21)C(=O)Nc1ccccc1F (stereo unspecified) | -26 | 0 | 6 | -2 | 26 | -19
CCOc1ccc(NC(=O)CCC(=O)NNC(=O)COc2ccc(C)cc2)cc1 | 4 | 0 | 23 | -5 | -4 | -13
O=C(NCc1ccccc1)[C@H]1CCCN1C(=O)[C@H]1CCCN1C(=O)c1cccc2ccccc12 | x | 0 | -3 | x | x | x
CCOC(=O)[C@]12CCCC=C1N(Cc1ccc(Cl)cc1Cl)C(=O)[C@H](CC(=O)NCC1CCCCC1)C2 | x | 0 | x | x | x | x
Cc1onc(-c2c(Cl)cccc2Cl)c1C(=O)c1ccc(F)cc1 | x | 0 | -16 | x | x | x
CC1=CC(=C(C#N)C#N)C=C(C)N1CCN1CCN(C(=O)Nc2cccc(Cl)c2)CC1 | 53 | 0 | 2 | 30* | -53 | -16
CCN1/C(=C/c2ccc3cccc(C)c3[n+]2CC)Sc2ccccc21 | 29 | x | x | 66* | -29 | 5
C[C@@H]1CCCCO[C@@H](CN(C)Cc2ccc(C(=O)Nc3ccccc3N)cc2)[C@@H](C)CN([C@H](C)CO)C(=O)c2cc(NC(=O)Nc3ccccc3)ccc2O1 | x | 0 | 2 | x | x | x
O=C(Nc1nnc(CCS(=O)(=O)c2ccc3ccccc3c2)s1)c1cccs1 | -21 | 1 | x | -18 | 21 | -7
COc1cc(/C=N/NC(=S)NC2CC3CCC2C3)ccc1O (stereo unspecified) | 58 | 0 | -26* | -6 | -58 | -9
O=C1N=C(N2CCN(c3ccccc3)CC2)S/C1=C/c1ccco1 | -12 | 0 | -38* | -12 | 12 | 8
Cc1ccc2ccccc2c1COC(=O)c1nonc1N | -5 | x | -23* | -5 | 5 | -14
COc1ccc(CN(CC(=O)NC2CCCC2)C(=O)CN2C(=O)COc3ccccc32)cc1 | -7 | 0 | 10 | 1 | 7 | 0
CCCN(C)C[C@@H]1OCCCC[C@H](C)Oc2ccc(NC(=O)Cc3ccccc3)cc2C(=O)N([C@H](C)CO)C[C@@H]1C | x | 0 | 2 | x | x | x
COc1cc(NC(=S)NC(=O)c2cc(C)cc(C)c2)ccc1NC(=O)c1cccs1 | 57 | x | x | 3 | -57 | 6
COc1ccc(/C=N/NS(=O)(=O)c2ccccc2)cc1OC(=O)c1ccc(C)cc1 | -10 | x | x | -2 | 10 | -6
CC[C@]1(C(=O)OC)[C@H]2C(=O)N(Cc3ccccc3)C(=O)[C@H]2[C@H]2CN=C(SCc3ccc(C(=O)OC)cc3)N21 | -11 | 0 | -26* | -5 | 11 | -15
CN1CCN(S(=O)(=O)c2cccc(S(=O)(=O)c3ccc(Cl)c(Cl)c3)c2)CC1 | -15 | x | x | -6 | 15 | -2
O=C(NC(=S)NCCc1ccccc1)c1ccccc1F | -6 | 0 | -31* | 1 | 6 | -5
O=[N+]([O-])c1cccc(-c2csc(Nc3ccccc3)n2)c1 | 87* | 0 | -17 | -12 | -87 | 10
CC(=O)c1c(C)[nH]c(C(=O)Nc2ccc(C)c(C)c2)c1C | 40 | x | x | -14 | -40 | -5
COc1ccccc1CNC(=O)C1CCC(CNS(=O)(=O)c2cccs2)CC1 (stereo unspecified) | x | 0 | -2 | -6 | x | -7
Cc1[nH]c2ccccc2c1/C=N/Nc1nc(N2CCCCC2)nc(N2CCCCC2)n1 | 91* | 0 | x | -2 | -91 | -7
COc1ccc(/C(C)=N\Nc2nc(-c3ccc(Cl)cc3)cc(C(F)(F)F)n2)cc1OC | 61 | 0 | 0 | -14 | -61 | -22
CN(C)c1cccc(Oc2nc3c(c(=O)n(C)c(=O)n3C)n2C)c1 | 89* | 0 | 4 | -3 | -89 | -7
SMILES | SR-BI DiI inh | XiGFP reactiv | rRNA inh HTS | dFosB activator | SR-BI uptake up | PvdQ acylase
CCOC(=O)N1CCN(C(=S)NC(=O)c2cncc(Br)c2)CC1 | -69 | 1 | x | -7 | 69* | 2
CC1CCCCC1NC(=O)C(=O)NCC1CCCO1 (stereo unspecified) | -9 | x | x | -8 | 9 | 10
CN(C)CCNC(=O)c1sc2nc(-c3ccccc3)cc(C(F)(F)F)c2c1N | x | 5 | -33 | 19* | x | -6
O=C(Nc1ccc(S(=O)(=O)Nc2nccs2)cc1)c1ccc(F)cc1 | x | 0 | -1 | 2 | x | -7
O=C1N[C@@H](Cc2cn(S(=O)(=O)c3ccccc3)c3ccccc23)C(=O)N[C@H]1Cc1ccccc1 | -1 | 0 | 1 | -10 | 1 | 12
O=C(N/N=C/c1cc(Cl)ccc1O)c1ccccc1Br | 78* | 0 | -6 | -12 | -78 | 9
Fc1ccc(NC(=S)NCCc2ccccn2)cc1 | 0 | 0 | x | 1 | 0 | 0
O=C(Nc1ccc(C(=O)N2CCOCC2)cc1)c1cc(-c2cccnc2)nc2ccc(Cl)cc12 | 79* | 0 | 10 | -32 | -79 | 8
COc1ccc(/C=N/NC(=O)c2ccncc2)c(OC)c1 | 21 | 0 | 20 | 9 | -21 | -16
O=C(Nc1ccc(O)cc1)c1ccccc1OCc1ccccc1 | 68 | 3 | -30 | -5 | -68 | -13
O=C(CNC(=O)c1ccccc1Cl)N/N=C/c1ccc([N+](=O)[O-])s1 | 0 | 0 | 7 | -6 | 0 | -1
CCN(CC)CC(=O)Nc1sc(C)c(C)c1C(=O)c1ccc(C)cc1 | 11 | 0 | -24* | -12 | -11 | -7
COc1ccc(-c2cc(C(=O)Nc3cccc(Cl)c3)no2)cc1 | 5 | 0 | 4 | -1 | -5 | 2
CCOC(=O)c1nn2c(C(F)(F)F)cc(-c3ccc(OC)cc3)nc2c1Br | 104* | 0 | 3 | -10 | -103 | -7
Cc1ncc(CN2CCN(Cc3ccc(F)cc3)C(CCO)C2)s1 (stereo unspecified) | -7 | 0 | 17 | 1 | 7 | 39*
COC1C=CC=C(C)C(=O)NC2=CC(=O)C(N)=C(CC(C)CC(OC)C(O)C(C)C=C(C)C1OC(N)=O)C2=O (stereo unspecified) | -23 | 0 | -1 | -5 | 23 | -6
COc1cccc(NC(=O)C(C)OC(=O)c2n[nH]c3ccccc23)c1 (stereo unspecified) | 7 | 0 | -27* | -13 | -7 | -22
Cc1ccccc1-c1cnc2c(c1)C(=O)N([C@@H](C)CO)C[C@H](C)[C@@H](CN(C)C(=O)c1cccnc1)O2 | x | -1 | -1 | x | x | x
